Data on six molecules can be found in ChEMBL document CHEMBL1146887 (J Med Chem, 2006).

Active and inactive are the calls of the source. The calls are words filed in the database; no cut-off is given here.

Test [1] has as its target T1, Delta-type opioid receptor (Homo sapiens, UniProt P41143). Description: Inverse agonist activity at human cloned delta opioid receptor expressed in CHO cells assessed as […] [35S]GTP-gamma-S binding in presence of 1 uM GDP. Format: functional, cell-based. (Binding of GTPγS marks nucleotide exchange on a G protein.)
In test [2] the target is Opioid receptors; mu & delta (Homo sapiens) (UniProt P41143+P35372). The test is described as follows: Selectivity for human cloned delta opioid receptor over mu opioid receptor. Type of test: protein assay. Summed up: (§1)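 Ratios of Ke values from [³⁵S]GTPγS antagonism assays at cloned human µ, δ and κ receptors in CHO membranes, each run with 10 µM GDP final against DAMGO, DPDPE or U69593 agonist curves.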
Chain of Opioid receptors; mu & delta (Homo sapiens) (P35372 whole entry, looked up): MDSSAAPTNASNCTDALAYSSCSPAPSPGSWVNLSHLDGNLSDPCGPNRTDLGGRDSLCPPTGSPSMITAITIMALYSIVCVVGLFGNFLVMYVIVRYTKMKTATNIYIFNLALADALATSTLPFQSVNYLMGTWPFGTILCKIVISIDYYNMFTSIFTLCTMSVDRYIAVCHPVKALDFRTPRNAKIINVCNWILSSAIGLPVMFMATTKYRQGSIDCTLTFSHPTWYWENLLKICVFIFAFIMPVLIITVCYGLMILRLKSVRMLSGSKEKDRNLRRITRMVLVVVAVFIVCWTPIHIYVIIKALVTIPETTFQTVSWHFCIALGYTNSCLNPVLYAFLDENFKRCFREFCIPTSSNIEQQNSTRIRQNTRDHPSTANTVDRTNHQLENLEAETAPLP
Chain of Opioid receptors; mu & delta (Homo sapiens) (P41143 whole entry, looked up): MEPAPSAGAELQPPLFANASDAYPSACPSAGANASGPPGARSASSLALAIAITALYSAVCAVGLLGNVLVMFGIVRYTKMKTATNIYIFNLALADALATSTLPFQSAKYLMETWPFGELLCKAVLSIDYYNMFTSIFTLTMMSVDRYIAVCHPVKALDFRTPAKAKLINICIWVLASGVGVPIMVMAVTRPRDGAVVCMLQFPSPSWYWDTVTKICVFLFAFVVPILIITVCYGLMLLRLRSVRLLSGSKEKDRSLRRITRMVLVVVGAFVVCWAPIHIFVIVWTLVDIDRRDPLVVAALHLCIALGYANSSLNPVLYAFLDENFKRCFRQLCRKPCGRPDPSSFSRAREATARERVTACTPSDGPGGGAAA

Test [3] addresses T1, Delta-type opioid receptor. Description: Inverse agonist activity at human cloned delta opioid receptor expressed in CHO cells assessed as […] [35S]GTP-gamma-S binding in presence of 1 uM GDP relative to control. Type of test: functional, cell-based. Further details: scale not given: the % may be the effect or the level left.
Test [4] addresses Mu-type opioid receptor (Homo sapiens) (UniProt P35372). The test is described as follows: Antagonist activity at human cloned mu opioid receptor expressed in CHO cells assessed as inhibition of DAMGO-stimulated [35S]GTP-gamma-S binding in presence of 10 uM GDP. Type of test: functional, cell-based. In a few lines:
(§2)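 Membranes of CHO cells expressing cloned human receptor (0.4-0.6 pmol/mg), 20-40 µg protein, with 0.5 nM [³⁵S]GTPγS, 10 µM GDP final, 1% DMSO, in 20 mM Hepes pH 7.4, 100 mM NaCl, 10 mM MgCl₂; 1 h room temperature. Agonist curves (seven concentrations, 0.32-32 000 nM) ± one test concentration (µ 3-300, δ 1-50, κ 50-300 nM). Filtration over GF/B, scintillation counting; Ke as mean ± SE, ≥3 experiments.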

Test [5] concerns the target Opioid receptors; delta & kappa (Homo sapiens) (UniProt P41145+P41143). The test is described as follows: Selectivity for human cloned delta opioid receptor over kappa opioid receptor. Type of test: protein assay. Summed up: as §1
For test [6], the target named is Kappa-type opioid receptor (Homo sapiens) (UniProt P41145). The test is described as follows: Intrinsic activity at kappa opioid receptor in presence of 1 uM GDP. Format: functional.
Chain of Kappa-type opioid receptor (Homo sapiens) (P41145 whole entry): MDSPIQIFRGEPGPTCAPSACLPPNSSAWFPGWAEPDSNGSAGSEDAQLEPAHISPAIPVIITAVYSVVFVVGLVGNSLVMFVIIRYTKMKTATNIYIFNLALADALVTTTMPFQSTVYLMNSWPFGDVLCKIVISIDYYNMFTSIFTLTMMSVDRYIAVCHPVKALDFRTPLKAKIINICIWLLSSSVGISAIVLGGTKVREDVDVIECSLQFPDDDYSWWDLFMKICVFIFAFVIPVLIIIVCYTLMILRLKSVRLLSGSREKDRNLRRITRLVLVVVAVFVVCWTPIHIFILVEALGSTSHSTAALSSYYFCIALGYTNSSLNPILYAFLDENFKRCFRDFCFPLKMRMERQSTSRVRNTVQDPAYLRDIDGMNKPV
Test [7] addresses Mu-type opioid receptor (Homo sapiens) (UniProt P35372). The test is described as follows: Intrinsic activity at mu opioid receptor in presence of 1 uM GDP. Type of test: functional.
Test [8] deals with Kappa-type opioid receptor (Homo sapiens) (UniProt P41145). Description: Antagonist activity at human cloned kappa opioid receptor expressed in CHO cells assessed as inhibition of U69593-stimulated [35S]GTPgammaS binding in presence of 10 uM GDP. Type of test: functional, cell-based. Summed up: as §2
In test [9] the target is T1, Delta-type opioid receptor. The test is described as follows: Antagonist activity at human cloned delta opioid receptor expressed in CHO cells assessed as inhibition of DPDPE-stimulated [35S]GTP-gamma-S binding in presence of 10 uM GDP. Type of test: functional, cell-based. Summed up: as §2
Test [10] addresses T1, Delta-type opioid receptor. Description: Agonist activity at delta opioid receptor at 31.6 uM. Type of test: functional.

Chain of Mu-type opioid receptor (Homo sapiens) (P35372 whole entry): as the sequence (P35372 whole entry, looked up) above
Chain of Opioid receptors; delta & kappa (Homo sapiens) (P41143 whole entry, looked up): as the sequence (P41143 whole entry, looked up) above
Chain of Opioid receptors; delta & kappa (Homo sapiens) (P41145 whole entry, looked up): as the sequence (P41145 whole entry) above
T1 sequence (P41143 whole entry): as the sequence (P41143 whole entry, looked up) above

As usually defined, the IC50 is the midpoint of a concentration-inhibition curve. In the case of `C[C@H]1CN(CCCc2ccccc2)[C@@H]2C[C@@H](NC(=O)C3(c4ccc(F)cc4)CCCC3)C[C@@]1(c1cccc(O)c1)C2`, the half-maximal inhibitory concentration (IC50) in test [1] is 0.45 nM. In addition, the Ratio Ke in [2] is 35; in [5] it was 17. For the same molecule, in test [3], the Activity worked out at 72%. The Ke in test [4] came out at 9.1 nM; in [8], 4.5 nM; in [9], 0.26 nM. In addition, the result in test [6], in test [7] and in [10] was inactive.

`Cc1ccccc1/C=C/CN1C[C@H](C)[C@@]2(c3cccc(O)c3)C[C@H](NC(=O)C3(c4ccccc4)CCCC3)C[C@@H]1C2`: in test [1], the half-maximal inhibitory concentration (IC50) came out at 0.5 nM. Moreover, the Ratio Ke in test [2] stood at 7.6; in test [5], 22. In [3], the Activity was determined as 70%. Besides, the Ke was determined as 2.51 nM in test [4], 5.6 nM in [8] and 0.33 nM in test [9]. For the same molecule, the outcome in [6], in test [7] and in test [10] was inactive.

Regarding `C[C@H]1CN(C)[C@@H]2C[C@@H](NC(=O)C3(c4ccccc4)CCCC3)C[C@@]1(c1cccc(O)c1)C2`, the half-inhibitory concentration (IC50) in test [1] was found to be 95 nM. In addition, the Ratio Ke was 0.6 in [2] and 0.8 in test [5]. Also, the Activity in test [3] was 79%. Also, the values for the Ke in test [4], in [8] and in test [9] were 43.2 nM, 61 nM and 76.8 nM, respectively. In addition, the outcome in test [6], in test [7] and in test [10] was inactive.

In the case of `C[C@H]1CN(CCCc2ccccc2)[C@@H]2C[C@@H](NC(=O)C3(c4cccc5ccccc45)CCCC3)C[C@@]1(c1cccc(O)c1)C2`, the half-maximal inhibitory concentration (IC50) in test [1] turned out to be 16 nM. In addition, the Ratio Ke in test [2] stood at 19; in test [5], 31. Moreover, the Activity in test [3] is 46%. In addition, the Ke worked out at 27.2 nM in test [4], 43.6 nM in test [8] and 1.42 nM in [9]. Besides, the result in test [6], in test [7] and in [10] was inactive.

For the molecule `C[C@H]1CN(CCOc2ccccc2)[C@@H]2C[C@@H](NC(=O)C(C)(C)c3ccccc3)C[C@@]1(c1cccc(O)c1)C2`, in [1], the IC50 worked out at 1.4 nM. Further, the Ratio Ke was 13 in test [2] and 111 in [5]. The Activity in test [3] came to 83%. Further, the Ke amounted to 11.4 nM in test [4], 96.3 nM in test [8] and 0.87 nM in [9]. Further, the result in [6], in [7] and in [10] was inactive.

`C[C@H]1CN(CCCc2ccccc2)[C@@H]2C[C@@H](NC(=O)C3(c4ccc5ccccc5c4)CCCC3)C[C@@]1(c1cccc(O)c1)C2`: in [1], the half-maximal inhibitory concentration (IC50) amounted to 7.7 nM. Besides, the results for the Ratio Ke in test [2] and in test [5] were 47 and 75, respectively. Moreover, the Activity in test [3] is 69%. For the same molecule, the results for the Ke in [4], in [8] and in test [9] were 35 nM, 56.1 nM and 0.75 nM, respectively. Moreover, the result in test [6], in test [7] and in [10] was inactive.
